Reference: the RNAGym collection of RNA variant scans (doi:10.1126/science.aae0568)
Variants at the floor of the assay were thinned out.

B1: tRNA (parent)
chain: GUUCCGUUGGCGUAAUGGUAACGCGUCUCCCUCCUAAGGAGAAGACUGCGGGUUCGAGUCCCGUACGGAACG

Variants of: B1
Test: yeast fitness relative to wild type (ratio to wild type); higher = fitter; tRNA-Arg(CCU), competitive growth, 37 C, YPD
Procedure, shortened: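 Genotype frequency changes were the basis for Darwinian fitness relative to wild type. The frequencies came from 100-nucleotide paired-end sequencing of gene amplicons from the start population and each end population of pooled yeast strains with tRNA-Arg(CCU) gene variants at the native locus. Competition ran in YPD at 37°C for 24 hours in six replicates, genotypes needed ≥ 100 starting reads, and estimates < 0.5 were set to 0.5.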

Variant | yeast fitness
G10A U54C G68A A70G | ≤ 0.5
G10A G38C G50A A69G | ≤ 0.5
G10C C55U G56A | ≤ 0.5
G10C C55U G56C | ≤ 0.5
G10A U13A | 0.684
G10C G38C | 0.538
G10A U32C A57G | ≤ 0.5
G10A G44A C66U | 0.534
G10C A36U U53A C60A | 0.548
G10C A14U U32C C62U | ≤ 0.5
G10C C60U G63C | ≤ 0.5
G10A C34G A40C C46G | ≤ 0.5
G10C C33A A45C | 0.551
G10C A36U C60G | ≤ 0.5
G10A G51A C66U | ≤ 0.5
G10A G12A G52A C66U | ≤ 0.5
G10C A57G A69U | 0.559
G10C C27U A36C C61U A65G | ≤ 0.5
G10A G50A U59A C61A C66G | 0.606
G10A U19A A40C A42C G68C | 0.582
G10A C31U G38C G67A | ≤ 0.5
G10A C31A G41A A45U G58C | ≤ 0.5
G10C C24U G68C | ≤ 0.5
G10C C22G C29G C46U A65C | ≤ 0.5

Variant | yeast fitness
G10A G17C C30G C33G C61A A69U | 0.581
G10C C27A A42U C62G | 0.556
G10C C11G | 0.682
G10A U28A A42U | ≤ 0.5
G10C A21C C30U G41C | ≤ 0.5
G10A G17A C30G G67U | ≤ 0.5
G10C C34U C60A G67A | ≤ 0.5
G10C C27G A42C C49A | ≤ 0.5
G10A U59C | 0.721
G10A G39C A70G | 0.589
G10A G25U A36U A43G C60U | ≤ 0.5
G10C A14C C60A | ≤ 0.5
G10A G17C C30G C33G G68C | ≤ 0.5
G10C A21G C55G A57G C60A | ≤ 0.5
G10C G25C U26C U47C | ≤ 0.5
G10A C33U A65C | ≤ 0.5
G10A U54G | ≤ 0.5
G10A G17C C30G C33G A45U G52A A70U | ≤ 0.5
G10A U13C C31G A57C | 0.587
G10C G18A G58A C66G | ≤ 0.5
G10C C22U U26A C49U A65U | ≤ 0.5
G10C C27A C61U | ≤ 0.5
G10A C33U G50A | ≤ 0.5
G10A G17A A36G G38C A45U C46U G67U | ≤ 0.5

Variant | yeast fitness
G10C A15U C33A A36U C62U | ≤ 0.5
G10A G52A | 0.53
G10A G52C | 0.528
G10A C31U G38C G41A G63A G68C A69G | ≤ 0.5
G10C A20G A43G C46U | ≤ 0.5
G10C C29G U32G | ≤ 0.5
G10A U13A C29U C49G | ≤ 0.5
G10A G25C | 0.656
G10A C30U C60G | ≤ 0.5
G10C G17A U28G G39A C49A | ≤ 0.5
G10A U16A A65U | 0.575
G10C A57C U64A | ≤ 0.5
G10A C33U G44C A45G | ≤ 0.5
G10C A37U G52A C66U | ≤ 0.5
G10A C30U U47A G67C | ≤ 0.5
G10C C46U A65C | 0.621
G10C C34U G39U A40C | ≤ 0.5
G10C C24U C29G A45U C46G U47A G50A U64G | 0.536
G10C C24G U28C A37G U47A | ≤ 0.5
G10C C34G G56C | 0.52
G10C C33G A43G C46G C62G | 0.562
G10C C22U A70G | 0.513
G10C C27U G38A C46G G63A | ≤ 0.5
G10C A43G | 0.739

Variant | yeast fitness
G10A G38U G67U | ≤ 0.5
G10A G38U G67C | ≤ 0.5
G10A U26C G56A | 0.542
G10C A65C | 0.76
G10C A65U | 0.767
G10C A65G | 0.719
G10C G18C A42G G68A | ≤ 0.5
G10A G38A A45G A70G | ≤ 0.5
G10A G17A C30G U35A G50A | 0.626
G10C C27U A40U A45U G48A C55U C66U | 0.591
G10A C33A U35C C60A | ≤ 0.5
G10A C60G A69G | 0.616
G10A G41A C49U U53A | ≤ 0.5
G10C A36U U64C C66U A70C | ≤ 0.5
G10C C29G G44C C49A U64C | ≤ 0.5
G10A U64A | 0.73
G10C A36U A42G G56A U59G | ≤ 0.5
G10C A14C G58A | ≤ 0.5
G10A G68A A70G | 0.596
G10A G48A C55A | ≤ 0.5
G10A G17A U19A C29U C34G | ≤ 0.5
G10C C34U A65G | ≤ 0.5
G10C C31A A37U G63A A65G | ≤ 0.5
G10C A14U G51A C62U | ≤ 0.5

Variant | yeast fitness
G10C A42C A43G | ≤ 0.5
G10C C49A C55A C62U C66U | ≤ 0.5
G10A G25A C62U | ≤ 0.5
G10C C24U C29A A45U C46G U47A G50A U64G | 0.575
G10C A14C G23U C31A C33G | 0.512
G10C G38A C61A | 0.618
G10A G58C A70U | 0.701
G10A C30U A43U C55A | ≤ 0.5
G10A C62U G67C | 0.636
G10A G50A G51A | ≤ 0.5
G10C A15U C29G C46U G51C A65G | ≤ 0.5
G10C A15U C29G C46U G51C C61G | ≤ 0.5
G10A G17A C29A C34G A43C C60G | ≤ 0.5
G10C C31U | 0.78
G10C G12A A15G G63A | 0.643
G10C C30U U54A | ≤ 0.5
G10C C33A C62A | 0.652
G10C C30G C55A | ≤ 0.5
G10A U26C A36G G56A | ≤ 0.5
G10A C60G G67A | ≤ 0.5
G10C A14C C61A G67A A69C | ≤ 0.5
G10C G12C G39A | ≤ 0.5
G10C A20G | 0.775
G10C C61A A69G | ≤ 0.5

Variant | yeast fitness
G10C G25A U64C | ≤ 0.5
G10C A21C C30G U32C C60U G67C | 0.54
G10C C66G | 0.515
G10A C31U A65U | 0.566
G10C C22A C24G U53A | 0.547
G10A G17C C31U G44A C46A | ≤ 0.5
G10C C22A G56C A65G | ≤ 0.5
G10C A15G C27G | 0.695
G10C A15G G18A U35A G44A | ≤ 0.5
G10A C30U C46A C66U | ≤ 0.5
G10A G41A A42C G50C A70G | 0.533
G10C A57C | ≤ 0.5
G10C C30G C60A | ≤ 0.5
G10A C61A A69C A70C | ≤ 0.5
G10A U47G A65C | ≤ 0.5
G10C A43U C46G | ≤ 0.5
G10A C30U G50A A70U | ≤ 0.5
G10C A21C C22G A36G A57C | ≤ 0.5
G10C C31G C49U | ≤ 0.5
G10C A69C | 0.785
G10C A69G | 0.51
G10A U35A G63C | ≤ 0.5
G10C A20G C24U G38C U53G | ≤ 0.5
G10C C33A G56C | 0.577

Variant | yeast fitness
G10A C34G G44C U47C G52A U53C C61U | ≤ 0.5
G10A U35G A37U | 0.551
G10C C34U | 0.565
G10C C34G | 0.501
G10C G17A U35G | ≤ 0.5
G10A G44A U54C G67C | ≤ 0.5
G10A U13A C30U C55G G58C | ≤ 0.5
G10A U19A | 0.729
G10C G38C C49A G50C G68C | ≤ 0.5
G10C G25C G38C A40G A42G | ≤ 0.5
G10A G23C C29U A36C | 0.532
G10C C11U A20C A57U | ≤ 0.5
G10C C24G G50A | ≤ 0.5
G10C A43C C49U | ≤ 0.5
G10A C55U | 0.559
G10A C55G | 0.605
G10A C46G A65C | 0.597
G10C C24U G52A G56A | ≤ 0.5
G10A U26C C29G C31U | ≤ 0.5
G10C A42U C61U C62U | ≤ 0.5
G10C C24A C33G A40G A42G | ≤ 0.5
G10A C46A | 0.677
G10A G12A G17U U28C U54C | ≤ 0.5
